# Results pooled from the literature.
# Protocols differ between the studies behind these lines. pEC50, pIC50: −log10 of the molar value.
Compound,organism,assay,system,setting,measurement,result
C/C(=N\N=C(/C)c1c(O)c2ccccc2oc1=O)c1c(O)c2ccccc2oc1=O,Aspergillus glaucus,"microbial growth, broth dilution",,48 h,MIC,31.2 µg/mL
CC1(C)S[C@@H]2[C@H](NC(=O)[C@H](N)c3ccccc3)C(=O)N2[C@H]1C(=O)O,Enterococcus faecalis,"microbial growth, agar dilution",ATCC29212,,MIC,64 µg/mL
OC(Cn1cncn1)(Cn1cncn1)c1ccc(F)cc1F,Aspergillus fumigatus,"microbial growth, broth dilution",,,MIC,4 µg/mL
C=C[C@]1(C)C[C@@H](OC(=O)CS[C@@H]2C[C@H]3CC[C@@H](C2)N3C)[C@]2(C)[C@H](C)CC[C@]3(CCC(=O)[C@H]32)[C@@H](C)[C@@H]1O,Enterococcus faecalis,"microbial growth, agar dilution",ATCC29212,,MIC,128 µg/mL
CN1CCN(c2ccc(-c3ccc4c(Nc5ncccn5)cnnc4c3)cc2)CC1,Leishmania major,parasite growth,,"intracellular, amastigote",pEC50,< 4.90
C/C(=N\C(=S)/N=C(\C)c1c(O)c2ccccc2oc1=O)c1c(O)c2ccccc2oc1=O,Aspergillus glaucus,"microbial growth, broth dilution",,48 h,MIC,31.2 µg/mL
CNC(=S)NN=Cc1ccc(Br)cc1,Leishmania major,parasite growth,J774.A1,"72 h, intracellular, amastigote",pIC50,4.50
[H]/N=C(\N/C(=N/[H])NCCCCCCNC(=N)NC(=N)Nc1ccc(Cl)cc1)Nc1ccc(Cl)cc1,Enterococcus faecalis,microbial growth,,,MIC,4 µM
CC[C@H]1OC(=O)[C@H](C)[C@@H](O[C@H]2C[C@@](C)(OC)[C@@H](O)[C@H](C)O2)[C@H](C)[C@@H](O[C@@H]2O[C@H](C)C[C@H](N(C)C)[C@H]2O)[C@](C)(O)C[C@@H](C)/C(=N\OCOCCOC)[C@H](C)[C@@H](O)[C@]1(C)O,Enterococcus faecalis,microbial growth,,clinical isolate,MIC50,> 128 µg/mL
Cc1ccc(Nc2cnnc3cc(-c4ccc(N5CCN(C)CC5)cc4)ccc23)cn1,Leishmania major,parasite growth,,"intracellular, amastigote",pEC50,< 4.62
CCCCCCCCN=c1ccn(CCCCCCCCCCn2ccc(=NCCCCCCCC)cc2)cc1,Enterococcus faecalis,microbial growth,,,MIC,0.5 µM
Cc1c2c(nn1C)CSCc1cc(n(C)n1)CSc1cc(c3ccccc3c1)OCCCc1c(C(=O)O)n(C)c3c-2c(Cl)ccc13,Enterococcus faecalis,"microbial growth, broth dilution",,clinical isolate,MIC50,25 µM
CNC(=S)NN=Cc1ccc(OC)cc1,Leishmania major,"parasite growth, MTT",,"72 h, promastigote",pIC50,4.57
OC(Cn1cncn1)(Cn1cncn1)c1ccc(F)cc1F,Aspergillus fumigatus,"microbial growth, broth dilution",AF293,48 h,MIC,> 64 µg/mL
CN[C@H](CC(C)C)C(=O)N[C@H]1C(=O)N[C@@H](CC(N)=O)C(=O)N[C@H]2C(=O)N[C@H]3C(=O)N[C@H](C(=O)N[C@H](C(=O)O)c4cc(O)cc(O)c4-c4cc3ccc4O)[C@H](O)c3ccc(c(Cl)c3)Oc3cc2cc(c3O[C@@H]2O[C@H](CO)[C@@H](O)[C@H](O)[C@H]2O[C@H]2C[C@](C)(N)[C@H](O)[C@H](C)O2)Oc2ccc(cc2Cl)[C@H]1O,Enterococcus faecalis,"microbial growth, broth dilution",,clinical isolate,MIC90,2 µg/mL
Cc1ccc(Nc2cnnc3ccc(-c4ccc(N5CCN(C)CC5)cc4)cc23)cn1,Leishmania major,parasite growth,,"intracellular, amastigote",pEC50,< 4.62
CC(=O)NC[C@H]1CN(c2ccc(N3CCOCC3)c(F)c2)C(=O)O1,Enterococcus faecalis,"microbial growth, broth dilution",,clinical isolate,MIC90,1 µg/mL
Cc1ccc(Nc2cnnc3ccc(-c4ccc(N5CCCN(C)CC5)cc4)cc23)cn1,Leishmania major,parasite growth,,"intracellular, amastigote",pEC50,< 5.33
COc1ccc(C=NNC(=S)Nc2cccnc2)cc1OC,Leishmania major,"parasite growth, MTT",,"72 h, promastigote",pIC50,2.97
C/C(=N\c1nc(N)nc(/N=C(\C)c2c(O)c3ccccc3oc2=O)n1)c1c(O)c2ccccc2oc1=O,Aspergillus glaucus,"microbial growth, broth dilution",,48 h,MIC,31.2 µg/mL
CNC(=S)NN=Cc1ccc(OC)c(OC)c1,Leishmania major,"parasite growth, MTT",,"72 h, promastigote",pIC50,4.27
C/C(=N\C(=O)/N=C(\C)c1c(O)c2ccccc2oc1=O)c1c(O)c2ccccc2oc1=O,Aspergillus glaucus,"microbial growth, broth dilution",,48 h,MIC,62.5 µg/mL
COc1ccc(Nc2cnnc3ccc(-c4cnc(N5CCN(C)CC5)nc4)cc23)cc1Cl,Leishmania major,parasite growth,,"intracellular, amastigote",pEC50,< 4.66
C/C(=N\C1CCCCC1/N=C(\C)c1c(O)c2ccccc2oc1=O)c1c(O)c2ccccc2oc1=O (centres unmarked),Aspergillus glaucus,"microbial growth, broth dilution",,48 h,MIC,31.2 µg/mL
CNC(=S)NN=Cc1ccc(C)cc1,Leishmania major,"parasite growth, MTT",,"72 h, promastigote",pIC50,3.03
COc1ccc(Nc2cnnc3ccc(-c4cnc(N5CCCN(C)CC5)nc4)cc23)cc1Cl,Leishmania major,parasite growth,,"intracellular, amastigote",pEC50,< 4.68
S=C(NN=Cc1ccc(Br)cc1)Nc1cccnc1,Leishmania major,"parasite growth, MTT",,"72 h, promastigote",pIC50,3.05
CN1CCN(c2ccc(-c3ccc4c(Nc5cnccn5)cnnc4c3)cc2)CC1,Leishmania major,parasite growth,,"intracellular, amastigote",pEC50,< 4.60
COc1ccc(C=NNC(=S)Nc2cccnc2)cc1,Leishmania major,"parasite growth, MTT",,"72 h, promastigote",pIC50,3.00
COc1c(N2C[C@@H]3CCCN[C@@H]3C2)c(F)cc2c(=O)c(C(=O)O)cn(C3CC3)c12,Enterococcus faecalis,"microbial growth, broth dilution",,clinical isolate,MIC90,1 µg/mL
CNC(=S)NN=Cc1ccc([N+](=O)[O-])cc1,Leishmania major,"parasite growth, MTT",,"72 h, promastigote",pIC50,3.80
COc1ccc(Nc2cnnc3cc(-c4cnc(N5CCCN(C)CC5)nc4)ccc23)cc1Cl,Leishmania major,parasite growth,,"intracellular, amastigote",pEC50,< 5.68
